Rows were chosen to be rich in hits. Some 1.4% of all compounds tested hit in one or more screens of this group.
ATG4B inhibitor: ATG4B (human) cysteine protease inhibition; ATG4B cleavage of LC3-PLA2, NBD-HPC fluorescence, 1 h; inhibition, % at 8.33 µM; actives 0.51% (n = 340,000); AID 504462; in the data active means inhibition above about 40%
Target sequence (Q9Y4P1 whole entry, looked up): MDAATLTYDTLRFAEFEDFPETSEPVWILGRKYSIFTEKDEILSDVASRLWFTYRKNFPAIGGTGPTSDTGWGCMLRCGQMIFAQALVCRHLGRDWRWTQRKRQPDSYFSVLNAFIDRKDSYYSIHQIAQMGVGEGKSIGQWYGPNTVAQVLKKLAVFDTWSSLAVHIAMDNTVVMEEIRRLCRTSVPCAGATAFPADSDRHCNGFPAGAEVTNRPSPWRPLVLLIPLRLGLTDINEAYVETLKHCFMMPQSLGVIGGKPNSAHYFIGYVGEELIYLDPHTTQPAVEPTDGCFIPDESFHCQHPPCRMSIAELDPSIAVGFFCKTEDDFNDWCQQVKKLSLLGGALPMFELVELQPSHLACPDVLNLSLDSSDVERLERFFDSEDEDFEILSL
UCH37 inh: human UCH37 deubiquitinating enzyme inhibition | Q9Y5K5 | AID 588478 | inhibition, % (concentration not given with the values) | purified proteasome/UCH37, Ub-AMC cleavage fluorescence | actives 0.33% (n = 330,000);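 active means mean inhibition over replicate wells above about 20%, limit read from the data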
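Test system – human UCH37 enzyme supplied as purified proteasome complex · Incubation – 30 min preincubation with enzyme, 25 min cleavage at room temperature · Detection – AMC fluorescence from Ub-AMC cleavage, excitation 355 nm, emission 460 nm · Benchmarks – no-proteasome wells (full inhibition) and compound-free wells (no inhibition)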
Rin1 Abl inh: human Rin1-Abl interaction inhibition; P00519+Q13671; TR-FRET Rin1/Abl binding, biochemical; inhibition, % at 7.35 µM; actives 0.4% (n = 360,000); in the data active means inhibition above about 5%, passing the limit was not always enough
TbMetRS inhib: blocks T. brucei methionyl-tRNA synthetase activity; inhibition, % at 11.9 µM; AID 624268; actives 0.4% (n = 360,000); purified T. brucei MetRS, ATP depletion, Kinase-Glo luminescence;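 active means inhibition above a per-plate cutoff of the control wells' mean inhibition plus 3 SD, cut at about 5.5% in these data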
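Test system: purified T. brucei MetRS enzyme. Also added: ATP, methionine and E. coli bulk tRNA substrates. Compound: 11.9 µM single point. Schedule: 15 min enzyme-compound preincubation, 2 h reaction, 10 min detection, 25 °C. Signal: luciferase luminescence of residual ATP, Kinase-Glo. Evaluation: percent inhibition versus plate control medians. Controls: DMSO wells, low control.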
ATG4B conf: ATG4B (human) inhibition, single-dose confirmed | shares compounds with ATG4B inhibitor | ATG4B protease fluorescent substrate cleavage assay | inhibition, % at 8.33 µM | actives 92% (n = 320); in the data active means inhibition above about 39%
PLA2 ctr: PLA2 (human) inhibition in ATG4B counter-screen; shares compounds with ATG4B inhibitor; purified PLA2, NBD-C6-HPC fluorescence, 45 min; inhibition, % at 8.33 µM; actives 66% (n = 1,600); AID 588402; in the data active means inhibition above about 50%
Target sequence (P04054 whole entry, looked up): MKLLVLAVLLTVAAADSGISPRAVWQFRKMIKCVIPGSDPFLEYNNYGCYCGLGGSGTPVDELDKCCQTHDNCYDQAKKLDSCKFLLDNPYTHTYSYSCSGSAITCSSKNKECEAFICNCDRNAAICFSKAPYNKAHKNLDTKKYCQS
Of the large screens only hits and unclear results are named; the others gave an inactive call (follow-up assays come after a bar, where shown).

O=C(N1CCOCC1)N(Cc1ccco1)CC1CCCO1 (stereo not given)	none
CC(CCC(=O)NN)C1CCC2C3CCC4CC(O)CCC4(C)C3CCC12C (stereo not given)	none (no result: UCH37 inh)
O=C(CSc1ccc(Cl)cc1)Nc1ccccc1Oc1ccccc1	ATG4B inhibitor 40 | PLA2 ctr inactive
Cc1nc2c(C(=O)NCc3ccccc3Cl)c[nH]n2c(=O)c1Cl	ATG4B inhibitor 49 | ATG4B conf 62 | PLA2 ctr inactive
COc1ccccc1C1C2=C(N=c3s/c(=C/c4cccc(OCC(=O)O)c4)c(=O)n31)c1ccccc1CC2 (stereo not given)	ATG4B inhibitor 50 (no result: UCH37 inh) | PLA2 ctr 56
Cc1ccc(S(=O)(=O)N(C)C[C@H]2OCc3cn(nn3)CCCC(=O)N([C@@H](C)CO)C[C@@H]2C)cc1	none (no result: ATG4B inhibitor, UCH37 inh)
Cc1ccc(N=Cc2cc(Cc3ccccc3Cl)cc([N+](=O)[O-])c2O)c(O)c1	ATG4B inhibitor 92 | PLA2 ctr 79
NC(=O)NCc1cccc(Cl)c1	none
O=C(COC(=O)c1ccccc1Nc1ccccc1)c1ccccc1	ATG4B inhibitor 53 | PLA2 ctr 52
O=C(Nc1c(C(=O)O)oc2ccc(Br)cc12)c1ccccc1	ATG4B inhibitor 48 | PLA2 ctr 57
COc1ccc(NC(=O)C(NCC(C)C)c2ccccc2)cc1Cl (stereo not given)	none
NC(=O)c1ccc(NCCc2ccccc2)c([N+](=O)[O-])c1	ATG4B inhibitor 49 | PLA2 ctr 66
Brc1ccc2[nH]c3c(N4CCc5ccccc5C4)ncnc3c2c1	ATG4B inhibitor 48 (no result: Rin1 Abl inh, TbMetRS inhib) | PLA2 ctr 63
O=C(NCCc1ccc(Cl)cc1)C1CCC(=O)N(C2CCCCCC2)C1 (stereo not given)	none
COc1cccc(N/C(SCc2cccc([N+](=O)[O-])c2)=C(/C#N)C(N)=O)c1	none
CS(=O)(=O)C1=NSC2=NC(=O)/C(=C\c3ccc(-c4ccccc4)o3)C(=N)N21	none (no result: ATG4B inhibitor, Rin1 Abl inh, TbMetRS inhib)
COc1cc(/C=C2\C(=N)N3N=C(N4CCOCC4)SC3=NC2=O)ccc1OC(=O)c1ccccc1	none
COc1ccc(C(=O)N2CCN(c3ccccc3)CC2)cc1S(=O)(=O)NC1CC1	none
CN(C)S(=O)(=O)c1ccc(NC(=S)NC(=O)C2CCC2)cc1	none
CC(C)(C)c1ccc(-c2nc(NCc3cccnc3)c3ccccc3n2)cc1	ATG4B inhibitor 68 | PLA2 ctr 82
FC(F)Oc1ccc(NC(=S)NC2CCSc3ccccc32)cc1 (stereo not given)	ATG4B inhibitor 59 | PLA2 ctr 57
COc1ccccc1N1CCN(C(=O)CSc2nc3ccccc3nc2N2CCCCC2)CC1	none
N#CCCN(Cc1cccs1)C(=O)Nc1ccc(F)cc1	none
CC(C)NS(=O)(=O)c1ccc(OCC(=O)NCC2CCCO2)c(Cl)c1 (stereo not given)	none
Cc1cc(NN=Cc2ccc(N(C)C)cc2)nc(NCc2ccccc2)n1	none (no result: ATG4B inhibitor, Rin1 Abl inh, TbMetRS inhib)
CC(C)S(=O)(=O)C1=NSC2=NC(=O)/C(=C\c3ccc(-c4ccccc4)o3)C(=N)N21	ATG4B inhibitor 59 | PLA2 ctr 56
CC(C)C(=O)Nc1ccc(COc2ccccc2CN(Cc2ccccc2)C(=O)OC(C)(C)C)cc1	none (no result: UCH37 inh)
Cn1cccc1-c1nc2ccccc2n1Cc1ccccc1	ATG4B inhibitor 43 | PLA2 ctr 56
Cc1c(C(=O)O)cccc1-c1ccc(C=Nn2cnnc2)o1	none (no result: ATG4B inhibitor, Rin1 Abl inh, TbMetRS inhib)
Clc1ccc(CSc2nnc(-c3ccccn3)n2Cc2ccco2)c(Cl)c1	ATG4B inhibitor 41 | PLA2 ctr 55
CC1(C(=O)Nc2ccc(Cl)cc2)Cc2c(-c3cccc(C(N)=O)c3)ccnc2O1 (stereo not given)	none (no result: ATG4B inhibitor, UCH37 inh)
NC(=O)Cc1ccc(Nc2nnc(-c3ccc(O)cc3)c3ccccc23)cc1	ATG4B inhibitor 92 | PLA2 ctr 91
Cc1c(Cl)cccc1NC(=S)N1CCCN(Cc2ccccc2F)C1	ATG4B inhibitor 64 | PLA2 ctr 56
COc1cc(C=O)ccc1OCc1ccccc1Br	ATG4B inhibitor 53 | PLA2 ctr 52
Cc1c(C(=O)O)cccc1-c1ccc(/C=N/Nc2ccc(Br)cc2)o1	ATG4B inhibitor 48 (no result: UCH37 inh) | PLA2 ctr inactive
O=C(NC(Cc1c[nH]c2ccccc12)c1nnc2n1CCCCC2)c1ccccc1 (stereo not given)	none
Cc1ccsc1/C=N/NC(=O)CNC(=O)c1c(F)cccc1Cl	none (no result: UCH37 inh)
O=c1cc(-c2ccccc2Cl)oc2c(NS(=O)(=O)c3ccccc3C(F)(F)F)ccc(O)c12	ATG4B inhibitor 42 | PLA2 ctr 53
S=C(NCc1ccccc1)NC1CCSc2ccccc21 (stereo not given)	ATG4B inhibitor 64 | PLA2 ctr 69
O=c1n(Cc2ccccc2Cl)nc2n1-c1ccccc1SC2	ATG4B inhibitor 52 | PLA2 ctr 54
CCCCN1C(=O)C(CC(=O)NC(c2ccccc2)c2ccccc2)CC(C(=O)N(C)C)=C1C (stereo not given)	none (no result: ATG4B inhibitor, UCH37 inh)
O=C(Nc1ccccc1F)c1ccc2c(c1)CCN2S(=O)(=O)c1ccccc1	none
COc1ccc(N2CCN(C(=O)CCCCCn3c(=S)[nH]c4cc5c(cc4c3=O)OCO5)CC2)cc1	none
Oc1ccccc1C1CCCCC1c1ccccc1 (stereo not given)	ATG4B inhibitor 52 | PLA2 ctr inactive
Cc1nc(/C=[N+](\[O-])C(C)(C)/C=N/O)n(O)c1C	none (no result: UCH37 inh)
O=C(N/N=C/c1ccc(-c2ccc(Cl)c(C(=O)O)c2)o1)c1cc2c(ccc3ccccc32)o1	ATG4B inhibitor 42 (no result: UCH37 inh) | PLA2 ctr 63
COc1ccccc1C(=O)Oc1ccc(C(C)(C)C)cc1	ATG4B inhibitor 42 | PLA2 ctr 50
Cc1cc(Nc2ccc(Cl)cc2)nc(NCc2ccccc2)n1	ATG4B inhibitor 44 | ATG4B conf 69 | PLA2 ctr inactive
CC1=CCC[C@@H]2[C@@](C)(CC/C(C)=C/C(=O)O)[C@H](C)CC[C@@]12C	ATG4B inhibitor 79 | PLA2 ctr 81
O=C(CSc1ccc(Br)cc1)Nc1ccccc1Oc1ccccc1	none
CCCCCCOc1ccc(N2C(=O)CC(N3CCN(C(=O)c4ccco4)CC3)C2=O)cc1 (stereo not given)	none
CCC(C)[C@H](NC(=O)OC(C)(C)C)C(=O)N/N=C/c1cccc2nccnc12 (stereo not given in full)	none (no result: UCH37 inh)
O=C(COc1ccc(C(=O)c2ccccc2)cc1)NCC1CCCCC1	ATG4B inhibitor 46 | PLA2 ctr inactive
O=Cc1cccc(OCc2cccc3ccccc23)c1	ATG4B inhibitor 61 | PLA2 ctr 73
CC(=O)N(c1ccccc1C)C1CCCC1	none
Cc1ccc2[nH]c(=O)c(CN(Cc3ccco3)S(=O)(=O)c3c(C)ccc4nsnc34)cc2c1	none
Cc1sc2nc3c4ccccc4c(NCc4ccco4)nn3c(=O)c2c1C	none
COc1cc(OC)cc(-c2noc([C@@H]3O[C@H](CO)[C@H](O)[C@H](O)[C@H]3O)n2)c1	none (no result: ATG4B inhibitor, UCH37 inh)
O=C(Nc1ccc(CN2CCOCC2)cc1)c1ccco1	none
Cc1cc(NN=Cc2cccc(F)c2)nc(NCc2ccccc2)n1	none (no result: ATG4B inhibitor, Rin1 Abl inh, TbMetRS inhib)
